Screening data as filed in PubChem.
Sampled rows, rich in hits. Any-hit rate of the full collection: about 27%.
CYP2C19 activ = increases human CYP2C19 enzyme activity; P33261; recombinant CYP2C19, luciferin-H EGE luminescence; stronger effect = higher value; 0 = fully inhibited enzyme, 1 = untreated enzyme; activation factor at 5 µM; 96,000 tested, under 10 active; AID 1025;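 active = activation factor of at least 2 at 5 µM in the primary screen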;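 also: 0 = wells with 2.5 mM tranylcypromine and 1 = vehicle-only wells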
CYP2C9 inhib = inhibitors of human CYP2C9 | CYP2C9 Supersomes, luciferin-H conversion, luminescence | inhibition, % at 5 µM | hit rate 20% among 96,000 | AID 777;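 active = blocking of liver enzyme CYP2C9 beyond about 50% at 5 µM, limit read from the data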
Target sequence (P11712 whole entry, looked up): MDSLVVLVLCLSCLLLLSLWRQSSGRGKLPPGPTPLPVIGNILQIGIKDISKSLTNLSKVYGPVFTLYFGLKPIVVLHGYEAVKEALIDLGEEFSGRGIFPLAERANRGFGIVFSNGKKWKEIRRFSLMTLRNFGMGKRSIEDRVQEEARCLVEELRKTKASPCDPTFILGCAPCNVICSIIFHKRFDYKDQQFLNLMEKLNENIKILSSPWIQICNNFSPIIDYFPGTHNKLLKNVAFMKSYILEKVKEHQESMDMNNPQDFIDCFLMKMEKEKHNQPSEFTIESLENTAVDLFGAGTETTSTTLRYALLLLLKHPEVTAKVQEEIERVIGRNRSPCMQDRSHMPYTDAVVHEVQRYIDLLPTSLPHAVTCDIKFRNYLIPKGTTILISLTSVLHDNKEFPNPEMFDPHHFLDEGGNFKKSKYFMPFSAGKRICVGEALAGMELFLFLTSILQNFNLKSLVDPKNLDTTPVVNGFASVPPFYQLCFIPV
HIV Rev-RRE inh = HIV Rev-RRE protein-RNA interaction inhibition. hit rate 0.79% among 97,000. P05866. Rev peptide-RRE RNA binding, FRET. inhibition, % at 8 µM;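 active = inhibition above the screen-wide mean plus 3 SD, cut at about 35% in these data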;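 also: 0% = median DMSO wells and 100% = median Neomycin B control wells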
Target sequence (P05866 whole entry, looked up): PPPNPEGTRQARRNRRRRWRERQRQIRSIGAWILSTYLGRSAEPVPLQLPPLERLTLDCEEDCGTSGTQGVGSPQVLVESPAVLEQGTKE
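assay system = Cy5-tagged RRE RNA duplex with fluorescein-tagged Rev peptide | incubation = 5 + 15 min at 25 °C | also added = labelled Rev peptide | measure = % inhibition of FRET ratio versus controls | benchmarks = DMSO wells as 0% and neomycin B wells as 100% inhibition | measured by = FRET fluorescence readout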
CYP2C9 act = activators of human CYP2C9; P11712; recombinant CYP2C9, luciferin-H conversion, luminescence; stronger effect = higher value; factor 1 = untreated enzyme, 0 = blocked; activation factor at 5 µM; hit rate 1.4% among 96,000;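 active = activation factor of 2 or more for CYP2C9 at a 5 µM dose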;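 also: 0 = sulfaphenazole-blocked wells and 1 = vehicle-only wells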
Cav3 T inh = blocks human Cav3.2 T-type calcium channel | hit rate 4% among 100,000 | AID 449739 | Cav3.2-expressing cells, Fluo-4 calcium fluorescence FDSS; stronger effect = lower value | O95180 | B-score at 10 µM;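 active = single-dose well whose peak fluorescence ratio is a statistical outlier from its plate by either plate-standardised score or position-corrected B-score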
CYP2C19 inhib = blocks human cytochrome P450 2C19; P33261; CYP2C19 Supersomes, luciferin-H EGE luminescence, 30 min; inhibition, % at 5 µM; hit rate 21% among 96,000;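 active = CYP2C19 inhibition above a set limit at 5 µM in the primary screen, cut at about 50% in these data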;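 also: plate controls were negative control wells for no effect and 2.5 mM tranylcypromine positive control for full effect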
An asterisk follows results filed as active; . = no result given; ! = not active in a repeat.

SMILES	CYP2C19 activ	CYP2C9 inhib	HIV Rev-RRE inh	CYP2C9 act	Cav3 T inh	CYP2C19 inhib
O=C(CNC(=O)c1ccccc1)NCCc1nc2ccccc2[nH]1	1.2	-18	7	1.2	0.15	-17
CCCOC(=O)CCn1c(=S)oc2ccccc21	0.1	43	7	0.6	-0.046	90*
COc1cc(C(=O)Nc2ccc(NC(=O)C(C)C)nc2)cc(OC)c1OC	0.9	16	.	0.8	-0.29	12
CC1CCN(C(=O)C(Cc2ccccc2)n2cccc2)CC1 (stereo not given)	0.1	22	.	0.8	-0.46	93*
CCOC(=O)c1ccc(NC(=O)c2nc[nH]c2C(=O)N2CCN(c3ccccc3)CC2)cc1	.	.	.	.	-0.24	.
Cc1c(C=O)c2ccccc2n1CC(=O)N1CCc2ccccc2C1	.	.	4	.	1.2	.
Cc1cccc(C)c1OCc1nnc(SCC(=O)NCCc2ccccc2)o1	.	.	15	.	-5.7*	.
CCc1nc(NCCCCCO)c2nnn(Cc3ccccc3F)c2n1	0.6	56*	7	0.4	-2.6	45
COC(=O)c1ccc(Cn2cnc3c(cnn3-c3ccc(F)cc3)c2=O)o1	0.8	50*	2	0.5	-0.11	15
Cc1cccc(N2CCN(C(=O)c3ccc(NS(=O)(=O)c4c(C)noc4C)cc3)CC2)c1C	0.9	96*	9	0	-7.2*	7
O=C(Nc1nnc(COc2ccc(Cl)cc2)s1)c1ccc([N+](=O)[O-])cc1	1.1	-2	5	1	-0.052	-14
Cc1cc(C)c2c(=O)[nH]c(SCC(=O)NCc3ccccc3)nc2n1	0.7	30	2	0.7	0.13	34
c1ccc(C2=NC(c3ccccc3)N=C(c3ccccc3)N2)cc1	.	.	0	.	-2.5	.
CC1=NC(C)(C)Cc2ccccc21	.	.	4	.	-0.34	.
CSc1nc(NCC(C)C)nc(N2CCOCC2)n1	0.5	4	1	1	0.068	49
COc1ccc(-c2csc(N(CC3CCCO3)C(=O)c3cccs3)n2)cc1 (stereo not given)	0.1	92*	12	0.1	-1.2	88*
O=C(O)C1CCCCC1C(=O)Nc1cccc(Cl)c1Cl (stereo not given)	0.9	5	6	1	0.23	9
CCc1ccc(OCC(O)CN2CCN(c3ccccc3)CC2)cc1 (stereo not given)	0.3	16	8	0.8	-0.57	67*
COCCNC(=O)C(C#N)c1nc2ccccc2nc1N1CCCCCC1 (stereo not given)	1	31	18	0.7	.	2
Cc1cccc(OCCSc2nnc(-c3ccoc3C)n2C)c1	0	58*	8	0.4	0.33	98*
CC(C)C(NS(=O)(=O)c1cccc2nsnc12)C(=O)Nc1nc2ccc(Cl)cc2s1 (stereo not given)	0.8	-10	10	1.1	.	18
CCC(=O)Nc1nnc(-c2ccncc2)s1	0.2	38	6	0.6	1.1	75*
O=c1oc(-c2cccs2)nc2scc(-c3cccs3)c12	1	-36	5	1.4	.	-5
COc1ccc2c(C=Nc3c(C)n(C)n(-c4ccccc4)c3=O)c(O)n(Cc3ccco3)c(=O)c2c1	0.4	72*!	10	0.3	-1.1	60*!
CCc1ccc(NC2=NCC(=O)N2Cc2ccc3c(c2)OCO3)cc1	0.6	58*	.	0.4	-0.94	36
SMILES	CYP2C19 activ	CYP2C9 inhib	HIV Rev-RRE inh	CYP2C9 act	Cav3 T inh	CYP2C19 inhib
CCc1ccc(C2C(C#N)=C(N)SC(N)=C2C#N)s1	0.5	76*	.	0.2	-3.3	49
Cc1ccnc(NC(=O)COC(=O)C2COc3ccccc3O2)n1 (stereo not given)	1	5	2	0.9	0.0025	3
COc1ccc(-c2cnn(C3CCS(=O)(=O)C3)c2N)cc1 (stereo not given)	0.9	0	10	1	2	7
OCCNc1nc(Nc2ccccc2Oc2ccccc2)nc(N2CCCC2)n1	.	.	.	.	-0.033	.
CCCCn1c(SCC(=O)NCc2ccccc2)nc2ccc(N3CCOCC3)cc2c1=O	0.7	74*	1	0.3	-0.19	34
CCN(CC)c1ccc(-c2nc3cnccn3c2NC2CCCC2)cc1	0.1	98*	35	0	-6.2*	94*
CCN(CC)c1ccc2c(Cl)cc(=O)oc2c1	0.8	16	3	0.8	-0.44	21
Cc1ccc(-c2nnc(N(C)C(=O)c3ccncc3)s2)cn1	0.6	85*	2	0.2	0.64	41
CCCn1c(SCC(N)=O)nc2c(c1=O)C1(CCCC1)Cc1ccccc1-2	1	5	1	1	.	-3
COCC(C)n1c(-c2ccc3c(c2)NC(=O)CO3)csc1=Nc1ccc(OC(F)F)cc1 (stereo not given)	0.8	69*	5	0.3	-1.8	16
COc1ccc(-c2ccc3oc(-c4ccsc4)cc3c2)cc1	.	.	.	.	-0.0096	.
O=C(NCc1ccco1)c1ccc2ccccc2c1	0.7	-4	2	1	-0.17	28
CC(=O)Nc1cccc2c1OCCO2	1	0	1	1	-1.2	0
CC(=O)N1CCc2cc(S(=O)(=O)NCCC3=CCCCC3)ccc21	.	.	12	.	.	.
Cc1ccc(C(=O)NNC(=S)Nc2cccc(Cl)c2Cl)cc1[N+](=O)[O-]	0.8	76*	0	0.2	-1.6	25
O=C(Nn1c(=O)[nH]c2ccccc2c1=O)c1ccco1	1.1	11	10	0.9	0.38	-14
CC1=C(C(=O)Nc2ccccc2)C(c2ccncc2)C(C#N)=C(SCC(=O)NC2CC2)N1 (stereo not given)	0.1	77*	3	0.2	-0.12	85*
CSc1nnnn1-c1ccc(C(=O)O)cc1	1.1	5	6	0.9	0.52	-7
O=C(NCCc1ccccc1)C1CCCN(S(=O)(=O)c2cnc[nH]2)C1 (stereo not given)	0.2	59*	11	0.4	0.71	85*
C=CCN(C(=O)CN1CCOCC1)c1nc(C)c(-c2ccccc2)s1	0.3	32	.	0.7	-3.4	70*
COc1ccc(N(CC(=O)NCCSC2CCCCC2)S(C)(=O)=O)c(OC)c1	0.8	-91	2	1.9	-3	22
